Residues, ends and D or L forms follow the SMILES beside them. *: point of attachment. Boc = CC(C)(C)OC(=O)*
Experiments:
Format in all cases: functional, cell-based
[1] = test system: HeLa; test: Cytotoxicity against human HeLa cells after 72 hrs by Alamar Blue assay
Procedure, shortened: (§1)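 A549 or HeLa cells in RPMI1640 + 10% FBS at 37 °C, 5% CO2. Seeded 1500 cells/well and left to adhere 2−3 h, then given compound diluted from DMSO stock in media (31.6 nM to 200 μM), in triplicate. After 69 h, Alamar Blue was added for 3 h more; fluorescence read at ex 560/em 590 nm. Doxorubicin and etoposide served as positive controls, untreated wells as negative. IC50 taken from ≥3 independent experiments.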

[2] = test system: U-937; test: Cytotoxicity against human U937 cells after 72 hrs by Alamar Blue assay; conditions: U-937, 72 h
Procedure, shortened: (§2)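 Nonadherent cells in RPMI1640 + 10% FBS at 37 °C, 5% CO2. Compound from DMSO stock was diluted in media (31.6 nM to 200 μM) and plated in triplicate; cells (2000/well) were added afterwards. After 69 h, Alamar Blue was added for 3 h more; fluorescence read at ex 560/em 590 nm. Doxorubicin and etoposide served as positive controls. IC50 taken from ≥3 independent experiments.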

[3] = test system: A549; test: Cytotoxicity against human A549 cells after 72 hrs by Alamar Blue assay; conditions: A549, 72 h; procedure, shortened: as §1
[4] = Cytotoxicity against human MM1R cells after 72 hrs by Alamar Blue assay; conditions: MM.1R; procedure, shortened: as §2
[5] = Cytotoxicity against human MiaPaCa cells after 72 hrs by Alamar Blue assay; conditions: MIA PaCa-2, 72 h
Procedure, shortened: as §1, with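 “Mia PaCa-2” for “A549 or HeLa cells”, “DMEM” for “RPMI1640”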

[6] = test system: RPMI-8226; test: Cytotoxicity against human RPMI8226 cells after 72 hrs by Alamar Blue assay; conditions: RPMI-8226, 72 h; procedure, shortened: as §2

Compound | IC50 [1] [µM] | IC50 [2] [µM] | IC50 [3] [µM] | IC50 [4] [µM] | IC50 [5] [µM] | IC50 [6] [µM]
H-IPLWPVIP-OH | 18.4 | > 20 | > 20 | > 20 | > 20 | 16.4
CC[C@H](C)[C@@H]1NC(=O)[C@H](C(C)C)NC(=O)[C@@H]2CCCN2C(=O)[C@H](Cc2c[nH]c3ccccc23)NC(=O)[C@H](CC(C)C)NC(=O)[C@@H]2CCCN2C(=O)[C@H]([C@@H](C)CC)NC(=O)[C@@H]2CCCN2C1=O (cyclo(IPIPLWPV)) | 16.9 | 12.4 | > 20 | > 11.2 | > 20 | 4.5
CC[C@H](C)[C@H](NC(=O)[C@@H](NC(=O)[C@@H]1CCCN1C(=O)OC(C)(C)C)C(C)C)C(=O)N1CCC[C@H]1C(=O)N[C@H](C(=O)N1CCC[C@H]1C(=O)N[C@@H](CC(C)C)C(=O)N[C@@H](Cc1c[nH]c2ccccc12)C(=O)OC)[C@@H](C)CC (Boc-PVIPIPLW-OMe) | > 20 | > 20 | > 20 | > 20 | 19.1 | > 20
H-PVIPIPLW-OH | > 20 | 9.5 | > 20 | > 20 | > 20 | > 20
CC[C@H](C)[C@H](NC(=O)OC(C)(C)C)C(=O)N1CCC[C@H]1C(=O)N[C@@H](CC(C)C)C(=O)N[C@@H](Cc1c[nH]c2ccccc12)C(=O)N1CCC[C@H]1C(=O)N[C@H](C(=O)N[C@H](C(=O)N1CCC[C@H]1C(=O)OC)[C@@H](C)CC)C(C)C (Boc-IPLWPVIP-OMe) | > 20 | > 20 | > 20 | > 20 | > 20 | > 20

Reference: ChEMBL document CHEMBL4130582, “Total Synthesis of Reniochalistatin E” (J Nat Prod, 2017)
